High-throughput results: PubChem BioAssay, several laboratories
WT yeast gro inh = growth inhibition of WT yeast, mitochondrial fusion screen; mitochondrial fusion phenotypic screen, WT strain; inhibition, % at 10 µM; 190,000 tested, 2.1% active; AID 1362; in the data active means inhibition above about 58%; tested in S. cerevisiae
Diaph inh CS = inhibits diaphorase or chemically oxidizes, flagging diaphorase assay artifacts; 190,000 tested, 0.69% active; diaphorase resazurin-to-resorufin fluorescence, NADH, 16 min; bacterial (C. kluyveri) enzyme, not human; inhibition, % at 20 µM;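 active means primary screen inhibition at 20 µM above a set limit, cut at about 50% in these data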;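 further: plate controls were DMSO with full reaction for no effect and wells lacking NADH for full effect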
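Assay system: diaphorase enzyme from Clostridium kluyveri. Quantity: enzyme working solution with 0.14 U/mL diaphorase. Schedule: reaction incubation of 16 min at room temperature. Technique: resorufin fluorescence, excitation 544 nm, emission 590 nm. Controls: No-NADH positive control and DMSO neutral control.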
KCC2 mod = modulates chloride dependent transport by human KCC2; Q9H2X9; KCC2 cells, thallium flux FluoZin-2 fluorescence; B-score of Tl+ flux slope (higher = more flux/activation; lower = inhibition) at 10 µM; 190,000 tested, 2.2% active;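 active means thallium flux slope and its plate-corrected score both differing from the plate sample mean at a set confidence after two filtering rounds, in either direction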;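 further: slope of fluorescence scaled to starting intensity during 10 to 20 s after thallium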
Target sequence (Q9H2X9 whole entry, looked up): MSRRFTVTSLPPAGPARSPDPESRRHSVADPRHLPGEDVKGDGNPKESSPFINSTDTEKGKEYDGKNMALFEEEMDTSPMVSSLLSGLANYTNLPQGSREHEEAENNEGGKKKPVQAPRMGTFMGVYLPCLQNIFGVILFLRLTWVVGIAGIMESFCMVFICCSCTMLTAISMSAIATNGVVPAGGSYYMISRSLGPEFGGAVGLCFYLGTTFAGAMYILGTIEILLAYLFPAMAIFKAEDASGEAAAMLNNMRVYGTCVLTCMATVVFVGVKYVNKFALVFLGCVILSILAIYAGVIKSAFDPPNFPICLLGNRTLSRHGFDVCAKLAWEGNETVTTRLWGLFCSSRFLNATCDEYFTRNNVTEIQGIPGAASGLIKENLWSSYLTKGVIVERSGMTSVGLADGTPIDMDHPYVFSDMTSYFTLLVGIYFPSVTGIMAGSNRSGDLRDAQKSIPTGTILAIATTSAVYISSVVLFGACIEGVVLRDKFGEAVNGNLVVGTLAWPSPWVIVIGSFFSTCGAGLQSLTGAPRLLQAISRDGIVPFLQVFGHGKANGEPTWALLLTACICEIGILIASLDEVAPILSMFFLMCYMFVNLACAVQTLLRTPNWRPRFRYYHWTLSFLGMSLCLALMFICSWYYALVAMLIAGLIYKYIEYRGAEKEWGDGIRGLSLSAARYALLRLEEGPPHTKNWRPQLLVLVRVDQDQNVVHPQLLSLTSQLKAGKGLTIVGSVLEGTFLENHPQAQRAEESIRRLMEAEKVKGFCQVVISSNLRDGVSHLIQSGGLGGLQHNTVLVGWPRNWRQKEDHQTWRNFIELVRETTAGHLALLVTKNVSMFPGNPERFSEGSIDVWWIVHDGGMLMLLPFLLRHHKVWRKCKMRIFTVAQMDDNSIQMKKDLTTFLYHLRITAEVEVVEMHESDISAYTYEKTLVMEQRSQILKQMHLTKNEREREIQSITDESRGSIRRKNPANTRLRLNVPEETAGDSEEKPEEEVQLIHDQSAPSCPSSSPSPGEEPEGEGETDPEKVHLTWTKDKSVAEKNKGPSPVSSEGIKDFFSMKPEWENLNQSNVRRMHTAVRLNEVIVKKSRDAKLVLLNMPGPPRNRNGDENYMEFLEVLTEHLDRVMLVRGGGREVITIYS
ROMK mod = human ROMK K+ channel modulation, primary screen; P48048; Tet-inducible ROMK, thallium flux fluorescence; actives lie on both sides; B-score at 10 µM; 130,000 tested, 2% active;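 active means signal ratio slope over the read window, or its plate-corrected B-score, at least 3 SD from the plate mean, either direction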;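 further: B-score of the F/F0 ratio slope over 7 to 12 s after thallium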
Diaphorase act = diaphorase activation or chemical reduction counter-screen; Diaphorase/resazurin coupled assay, resorufin fluorescence, 16 min; stronger effect = higher value; 1 = vehicle wells, 0 = NADH-free wells; activation factor at 20 µM; 190,000 tested, 0.005% active;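 active means diaphorase activity raised at least twofold by the compound at 20 µM; inactive means activation factor below 2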
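Material: Clostridium kluyveri diaphorase, purified enzyme; Quantity: enzyme 0.07 U/mL final; Medium: HEPES pH 7.4 buffer with MgCl2 and Tween 20; Dosing: single compound dose of 20 µM, 1% DMSO final; Schedule: 16 min reaction at room temperature; Measured by: red resorufin fluorescence at 544/590 nm excitation/emission.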
Lmaj promast = inhibitors of Leishmania major promastigote growth; Leishmania major promastigotes, resazurin fluorescence viability; inhibition, % at 10 µM; 200,000 tested, 9% active; AID 1063; in the data active means inhibition above about 50%;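 further: promastigotes grown with compound for 44 hours at 28 °C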
The depositor's hits bear a star. Rows were chosen to be rich in hits. Some 12% of all compounds tested hit in one or more screens of this group.

For C=CCn1c(C)cc(C(=O)Cn2ncc(Cl)c(Cl)c2=O)c1C the results were WT yeast gro inh -28, Diaph inh CS 15, KCC2 mod -1.6, ROMK mod -2.5, Diaphorase act 0.8 and Lmaj promast 87*.
O=C(Nc1ccc(N2CCCC2)cc1)c1ccc([N+](=O)[O-])cc1Cl was read as WT yeast gro inh 8, Diaph inh CS 1, KCC2 mod 0.035, ROMK mod -0.14, Diaphorase act 1 and Lmaj promast -5.
For Cc1ccc2nc(-c3ccc(NC(=O)CNC4CC4)cc3)sc2c1 the results were WT yeast gro inh 59*, Diaph inh CS 6, KCC2 mod 0.077, ROMK mod -0.2, Diaphorase act 0.9 and Lmaj promast 16.
Screening O=[N+]([O-])c1nn(-c2ccc(Cl)cc2)n(O)c1=NCc1ccncc1 returned WT yeast gro inh -3, Diaph inh CS 6, KCC2 mod 1.2, ROMK mod 0.48, Diaphorase act 0.9 and Lmaj promast 75*.
Brc1ccc2ncnc(NCc3ccco3)c2c1 was read as WT yeast gro inh -13, Diaph inh CS 12, ROMK mod -2.4, Diaphorase act 0.9 and Lmaj promast 55*.
Screening N#CC1=C(N)C(C#N)(C#N)[C@H](c2ccoc2)[C@H]2CN(Cc3ccccc3)CC=C12 returned WT yeast gro inh 6, Diaph inh CS 15, KCC2 mod inactive, Diaphorase act 0.8 and Lmaj promast 56*.
Screening COC(=O)c1[nH]c2ccc(C)cc2c1NC(=O)CCN1CCN(C2CCCCC2)CC1 returned WT yeast gro inh 11, Diaph inh CS 5, Diaphorase act 0.9 and Lmaj promast 11.
S=C(NCCc1ccccn1)Nc1ccccc1Cl was read as WT yeast gro inh 4, Diaph inh CS -24, KCC2 mod 1.5, ROMK mod 0.3, Diaphorase act 1.2 and Lmaj promast 9.
For COc1ccc(S(=O)(=O)N2CCN(Cc3c[nH]c4ccccc34)CC2)cc1 the results were WT yeast gro inh 9, Diaph inh CS 16, KCC2 mod -0.56, Diaphorase act 0.8 and Lmaj promast -4.
For COc1ccc(-c2nnn(CC(=O)NCc3cccs3)n2)cc1OC the results were WT yeast gro inh 10, Diaph inh CS 4, KCC2 mod 0.13, Diaphorase act 1 and Lmaj promast 0.
Screening Cc1nn(Cc2ccccc2Cl)c(C)c1NC(=O)c1ccn(C)n1 returned WT yeast gro inh -4, Diaph inh CS 12, ROMK mod 0.046, Diaphorase act 0.9 and Lmaj promast -4.
For COc1ccc(C(=O)NC(=S)NNC(=O)Cc2cccs2)cc1 the results were WT yeast gro inh 5, Diaph inh CS 32, KCC2 mod 1.2, Diaphorase act 0.7 and Lmaj promast 8.
Screening CC(C)OC(=O)c1cccnc1N1CCN(c2cccc(Cl)c2)CC1 returned WT yeast gro inh 73*, Diaph inh CS 20, KCC2 mod 0.19, ROMK mod 0.25, Diaphorase act 0.8 and Lmaj promast 11.
Screening O=C(Nc1cccc(C(F)(F)F)c1)C1CCCN1S(=O)(=O)c1cccc2cccnc12 (stereo not given) returned WT yeast gro inh 3, Diaph inh CS 24, KCC2 mod -1.1, ROMK mod -2.3, Diaphorase act 0.8 and Lmaj promast 84*.
`COc1ccccc1C(=O)Nc1ccc(S(=O)(=O)N2CCc3ccccc32)cc1` gave WT yeast gro inh -16, Diaph inh CS 21, KCC2 mod -0.57, ROMK mod -0.3, Diaphorase act 0.8 and Lmaj promast 80*.
For Fc1ccccc1Nc1nc(-c2ccncc2)nc2ccccc12 the results were WT yeast gro inh -6, Diaph inh CS 5, KCC2 mod 0.74, ROMK mod -0.25, Diaphorase act 0.9 and Lmaj promast 96*.
COC(=O)c1ccc(NC(=O)CN2C(=O)CNC2=O)cc1 was read as WT yeast gro inh 11, Diaph inh CS 2, KCC2 mod 0.52, ROMK mod -0.035, Diaphorase act 1 and Lmaj promast 91*.
For C/C(=N\Nc1cccc2cccnc12)c1ccc(C)cc1 the results were WT yeast gro inh 74*, Diaph inh CS 15, KCC2 mod 0.77, ROMK mod -0.47, Diaphorase act 0.8 and Lmaj promast -1.
COc1ccc2cc(CN(CC3CCCO3)C(=S)Nc3ccccc3)c(=O)[nH]c2c1 (stereo not given) was read as WT yeast gro inh -7, Diaph inh CS 26, KCC2 mod 0.047, ROMK mod 0.73, Diaphorase act 0.7 and Lmaj promast 26.
For COc1ccc(OC)c(NC(=O)NNC(=O)CCCOc2ccc(Cl)cc2C)c1 the results were WT yeast gro inh -8, Diaph inh CS 22, KCC2 mod -1.8, ROMK mod 0.062, Diaphorase act 0.8 and Lmaj promast -4.
CCC(=O)N1CCc2cc(S(=O)(=O)CCC(=O)Nc3ccc(C)cn3)ccc21 was read as WT yeast gro inh -2, Diaph inh CS 1, KCC2 mod -0.32, ROMK mod -0.47, Diaphorase act 1 and Lmaj promast -4.
C=CCN1C=CC(=C/C=C(/C#N)C(=O)OCC)C=C1 was read as WT yeast gro inh -16, Diaph inh CS 8, KCC2 mod inactive, Diaphorase act 0.9 and Lmaj promast 0.
Cc1cc(N/N=C/c2ccc(O)cc2O)nc(-n2nc(C)cc2C)n1 was read as WT yeast gro inh 1, Diaph inh CS 34, KCC2 mod -0.029, Diaphorase act 0.7 and Lmaj promast 100*.
Screening CCOC(=O)CNC(=O)c1c(C)nn(C)c1Cl returned WT yeast gro inh -1, Diaph inh CS -3, KCC2 mod 1.2, ROMK mod 0.99, Diaphorase act 1 and Lmaj promast -8.
For CCOc1cccc(OCCCCn2ccnc2)c1 the results were WT yeast gro inh 4, Diaph inh CS 19, KCC2 mod 0.25, Diaphorase act 0.8 and Lmaj promast 87*.
CCn1cc(CNCc2ccc(OCC(O)CN(C)Cc3ccccc3)cc2)cn1 (stereo not given) was read as WT yeast gro inh -12, Diaph inh CS -18, KCC2 mod 0.74, ROMK mod -0.45, Diaphorase act 1.2 and Lmaj promast 88*.
Screening COc1ccccc1Nc1cc(N2CCOCC2)c2nonc2c1[N+](=O)[O-] returned WT yeast gro inh 10, Diaph inh CS 42, KCC2 mod 1.3, ROMK mod 0.11, Diaphorase act 0.6 and Lmaj promast 0.
`Cc1cccc(N2CCN(C(=O)C3(S(=O)(=O)c4ccc(Cl)cc4)CC3)CC2)c1C` gave WT yeast gro inh 40, Diaph inh CS 13, KCC2 mod 0.032, ROMK mod 0.95, Diaphorase act 0.9 and Lmaj promast 52*.
